Reference: ChEMBL document CHEMBL2040734, “Benzothiazoles: search for anticancer agents” (2012)

Key:
Format in all cases: functional
MDA-MB-231 = assay: Cytotoxicity against human MDA-MB-231 cells assessed as cell growth at 10 '-5 M after 48 hrs by sulforhodamine B assay; details: MDA-MB-231, 48 h, read-out: Activity
SF-268 [1] = assay: Cytotoxicity against human SF268 cells assessed as cell growth at 0.01 uM after 48 hrs by sulforhodamine B assay; details: SF-268, 48 h, read-out: Activity
HL-60(TB) = assay: Cytotoxicity against human HL-60(TB) cells assessed as cell growth at 10 uM after 48 hrs by sulforhodamine B assay; details: HL-60, 48 h, read-out: Activity
Method in brief: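 NCI five-dose screen on the HL-60(TB) leukaemia line, grown in RPMI 1640 with 5% FBS and 2 mM L-glutamine and plated for 24 h before dosing. DMSO stocks were diluted in medium. Cells were exposed 48 h at 37 °C, then settled cells were fixed in 16% TCA (final) and stained with SRB, absorbance 515 nm. Percent growth = (Ti−Tz)/(C−Tz)×100, or (Ti−Tz)/Tz×100 when Ti<Tz.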

OVCAR-8 = assay: Cytotoxicity against human OVCAR8 cells assessed as cell growth at 10 '-5 M after 48 hrs by sulforhodamine B assay; details: OVCAR-8, 48 h, read-out: Activity
SK-MEL-28 [2] = assay: Cytotoxicity against human SK-MEL-28 cells assessed as cell growth at 1 uM after 48 hrs by sulforhodamine B assay; details: SK-MEL-28, 48 h, read-out: Activity
SF-295 = assay: Cytotoxicity against human SF295 cells assessed as cell growth at 1 uM after 48 hrs by sulforhodamine B assay; details: SF-295, 48 h, read-out: Activity
SK-MEL-5 = assay: Cytotoxicity against human SK-MEL-5 cells assessed as cell growth at 100 uM after 48 hrs by sulforhodamine B assay; details: SK-MEL-5, 48 h, read-out: Activity
NCI-H226 = assay: Growth inhibition of human NCI-H226 cells after 48 hrs by sulforhodamine B assay; details: NCI-H226, 48 h
Method in brief: (§1)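 Adherent NCI-60 lines were grown in RPMI 1640 with 5% FBS and 2 mM L-glutamine, plated at 5000–40,000 cells/well and preincubated 24 h. They were then exposed to five concentrations (0.01–100 µM, from a DMSO stock) for 48 h at 37 °C, 5% CO2. Cells were fixed with cold TCA (10% final, 60 min, 4 °C) and stained with 0.4% SRB. Dye was solubilized in 10 mM Tris base and A515 read. GI50 was derived from time-zero, control and treated absorbances.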

OVCAR-4 = assay: Cytotoxicity against human OVCAR4 cells assessed as cell growth at 1 uM after 48 hrs by sulforhodamine B assay; details: OVCAR-4, 48 h, read-out: Activity
HCC 2998 = assay: Cytotoxicity against human HCC2998 cells assessed as cell growth at 10 '-5 M after 48 hrs by sulforhodamine B assay; details: HCC 2998, 48 h, read-out: Activity
Method in brief: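 Primary one-dose screen across the NCI 60-line panel at 10 µM. Cells were grown in RPMI 1640 with 5% FBS and 2 mM L-glutamine and held 24 h before drug. Drug was diluted from a DMSO concentrate. Exposure was 48 h at 37 °C, 5% CO2. Cells were fixed with TCA and stained with SRB, with absorbance read at 515 nm. Percent growth was calculated against time-zero and untreated control.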

786-0 = assay: Growth inhibition of human 786-0 cells after 48 hrs by sulforhodamine B assay; details: 786-0, 48 h; for CC50: read-out: LC50 (the source's name)
Method in brief: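 Cells were in RPMI 1640 with 5% FBS and pre-incubated 24 h. Read-out was TCA fixation, SRB staining and absorbance at 515 nm. GI50 was the concentration where [(Ti−Tz)/(C−Tz)]×100 = 50, taken from log concentration vs % growth curves. It is given as ">" the top concentration when not reached.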

RPMI-8226 = assay: Cytotoxicity against human RPMI8226 cells assessed as cell growth at 1 uM after 48 hrs by sulforhodamine B assay; details: RPMI-8226, 48 h, read-out: Activity
SK-MEL-28 [3] = assay: Growth inhibition of human SK-MEL-28 cells after 48 hrs by sulforhodamine B assay; details: SK-MEL-28, 48 h; method in brief: as §1
NCI-H322M = assay: Cytotoxicity against human NCI-H322M cells assessed as cell growth at 0.01 uM after 48 hrs by sulforhodamine B assay; details: read-out: Activity
OVCAR-3 = assay: Growth inhibition of human OVCAR3 cells after 48 hrs by sulforhodamine B assay; details: OVCAR-3, 48 h; for CC50: read-out: LC50 (the source's name); method in brief: as §1
SK-MEL-28 [4] = assay: Cytotoxicity against human SK-MEL-28 cells assessed as cell growth at 100 uM after 48 hrs by sulforhodamine B assay; details: SK-MEL-28, 48 h, read-out: Activity
[5] = Cytotoxicity against human Hs 578T cells assessed as cell growth at 0.1 uM after 48 hrs by sulforhodamine B assay; details: read-out: Activity
Method in brief: (§2)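 Five-dose NCI panel run at 0.01, 0.1, 1, 10 and 100 µM. Cells were in RPMI 1640 with 5% FBS and 2 mM L-glutamine, seeded at 5000–40,000 cells/well and pre-incubated 24 h. Drug was diluted from a DMSO stock into medium with 50 µg/ml gentamicin. Exposure was 48 h at 37 °C, 5% CO2. Cells were fixed with cold TCA and stained with 0.4% SRB, read at 515 nm. Percent growth came from time-zero, control and test absorbances.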

SNB-75 = assay: Cytotoxicity against human SNB75 cells assessed as cell growth at 1 uM after 48 hrs by sulforhodamine B assay; details: SNB-75, 48 h, read-out: Activity
TK-10 = assay: Cytotoxicity against human TK10 cells assessed as cell growth at 0.01 uM after 48 hrs by sulforhodamine B assay; details: TK-10, 48 h, read-out: Activity
BT-549 = assay: Cytotoxicity against human BT549 cells assessed as cell growth at 1 uM after 48 hrs by sulforhodamine B assay; details: BT-549, 48 h, read-out: Activity
Method in brief: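 NCI-60 five-dose screen. Cells were grown in RPMI 1640 with 5% FBS and 2 mM L-glutamine and preincubated 24 h. Compound (DMSO stock) was tested at 0.01, 0.1, 1, 10 and 100 µM for 48 h at 37 °C. Cells were fixed in situ with cold TCA (final 10%) and stained with 0.4% SRB. A515 was read, and percent growth was calculated against time-zero and control plates.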

SF-268 [6] = assay: Cytotoxicity against human SF268 cells assessed as cell growth at 10 uM after 48 hrs by sulforhodamine B assay; details: SF-268, 48 h, read-out: Activity
HCT-15 = assay: Cytotoxicity against human HCT15 cells assessed as cell growth at 100 uM after 48 hrs by sulforhodamine B assay; details: HCT-15, 48 h, read-out: Activity; method in brief: as §2
IGROV-1 = assay: Cytotoxicity against human IGROV1 cells assessed as cell growth at 0.01 uM after 48 hrs by sulforhodamine B assay; details: IGROV-1, 48 h, read-out: Activity

In the case of `Cc1ccc2nc(Nc3c(C)cccc3C)sc2c1`, the growth at 10 µM (MDA-MB-231) is reported as 47%, the growth at 0.01 µM (SF-268 [1]) is reported as 94% and the growth at 10 µM (HL-60(TB)) is reported as 30%. The growth at 10 µM (OVCAR-8) was 56.4%, the growth at 1 µM (SK-MEL-28 [2]) was 66% and the growth at 1 µM (SF-295) was 44%. The growth at 100 µM (SK-MEL-5) was 60%, the GI50 (NCI-H226) was greater than 100 µM and the LC50 (NCI-H226) was greater than 100 µM. The TGI (NCI-H226) was greater than 100 µM, the growth at 1 µM (OVCAR-4) was 71% and the growth at 10 µM (HCC 2998) was 54.1%. It also gave a GI50 (786-0) greater than 100 µM, a TGI (786-0) greater than 100 µM and a CC50 (786-0) greater than 100 µM. The growth at 1 µM (RPMI-8226) was 75%, the LC50 (SK-MEL-28 [3]) was greater than 100 µM and the TGI (SK-MEL-28 [3]) was greater than 100 µM. It also gave a growth at 0.01 µM (NCI-H322M) of 97%, a GI50 (OVCAR-3) greater than 100 µM and a TGI (OVCAR-3) greater than 100 µM. For the same compound, the CC50 (OVCAR-3) was greater than 100 µM, the growth at 100 µM (SK-MEL-28 [4]) was 55% and the growth at 0.1 µM [5] was 97%. The growth at 1 µM (SNB-75) was 52%, the growth at 0.01 µM (TK-10) was 104% and the growth at 1 µM (BT-549) was 63%. For the same compound, the growth at 10 µM (SF-268 [6]) was 64%, the growth at 100 µM (HCT-15) was 40% and the growth at 0.01 µM (IGROV-1) was 107%.

With `Clc1cccc(Cl)c1Nc1nc2cccc(Cl)c2s1` the growth at 10 µM (MDA-MB-231) was -66.8%, the growth at 0.01 µM (SF-268 [1]) was 98% and the growth at 10 µM (HL-60(TB)) was -47%. It also gave a growth at 10 µM (OVCAR-8) of -13.8%, a growth at 1 µM (SK-MEL-28 [2]) of 77% and a growth at 1 µM (SF-295) of 33%. For the same compound, the growth at 100 µM (SK-MEL-5) was -76%, the GI50 (NCI-H226) was 1.18 µM and the LC50 (NCI-H226) was 6.95 µM. It also gave a TGI (NCI-H226) of 2.86 µM, a growth at 1 µM (OVCAR-4) of 44% and a growth at 10 µM (HCC 2998) of -26.1%. The GI50 (786-0) was 1.03 µM, the TGI (786-0) was 2.28 µM and the CC50 (786-0) was 5.03 µM. The growth at 1 µM (RPMI-8226) was 46%, the GI50 (SK-MEL-28 [3]) was 1.46 µM and the LC50 (SK-MEL-28 [3]) was 6.02 µM. The TGI (SK-MEL-28 [3]) was 2.96 µM, the growth at 0.01 µM (NCI-H322M) was 92% and the GI50 (OVCAR-3) was 0.983 µM. It also gave a TGI (OVCAR-3) of 2.2 µM, a CC50 (OVCAR-3) of 4.86 µM and a growth at 100 µM (SK-MEL-28 [4]) of -69%. For the same compound, the growth at 0.1 µM [5] was 81%, the growth at 1 µM (SNB-75) was 46% and the growth at 0.01 µM (TK-10) was 98%. The growth at 1 µM (BT-549) was 79%, the growth at 10 µM (SF-268 [6]) was -87% and the growth at 100 µM (HCT-15) was -74%. It also gave a growth at 0.01 µM (IGROV-1) of 114%.
